In ChEMBL document CHEMBL5303300, “EUbOPEN Chemogenomics Library - Multiplex” (2023):
Where “and” joins values, the source holds several entries; their conditions need not be identical. Identical values can stand only once.

Tested on: U2OS
Experiment: Multiplex assay against U2OS
Format: toxicity, cell-based
Details: human, number of replicates 2
Method in brief: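 Cells were classed with CellPathfinder machine-learning gating, first as Hoechst high-intensity objects or normal cells, then (normal cells) as healthy, pyknosed or fragmented nuclei, and finally (pyknosed cells) as mitotic or apoptotic. Staining of live cells at seeding used Hoechst33342, BioTracker Green Microtubule Cytoskeleton Dye, MitoTracker Red and Annexin V Alexa Fluor 680, with imaging on a CQ1 microscope at 37°C and 5% CO2 after compound addition. Tubulin, mitochondrial-mass and membrane-permeability phenotypes are per cents of healthy-nucleus cells.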

[1] = 12 h, 1 µM, compound concentration 1 uM
[2] = 12 h, 10 µM, compound concentration 10 uM
[3] = 24 h, 1 µM, compound concentration 1 uM
[4] = 24 h, 10 µM, compound concentration 10 uM
[5] = 48 h, 1 µM, compound concentration 1 uM
[6] = 48 h, 10 µM, compound concentration 10 uM

## CN(C)C/C=C/C(=O)Nc1ccc(C(=O)Nc2cccc(Nc3ncc(Cl)c(-c4c[nH]c5ccccc45)n3)c2)cc1
[1]
  Population Apoptotic (%): 81% and 93%
  Population Fragmented Nuclei (%): 12% and 3%
  Population Healthy Nuclei (%): 53% and 73%
  Population Hoechst High Intensity Objects (%): 0%
  Population Membrane Permeable-Phenotype (%): 0% and 2%
  Population Mitochondria Different-Phenotype (%): 0% and 4%
  Population Mitotic Cells (%): 18% and 6%
  Population Normal (%): 100%
  Population Pyknosed Nuclei (%): 34% and 22%
  Population Tubulin-Different-Phenotype (%): 64% and 72%
[2]
  Population Apoptotic (%): 96% and 89%
  Population Fragmented Nuclei (%): 17% and 9%
  Population Healthy Nuclei (%): 35% and 56%
  Population Hoechst High Intensity Objects (%): 0%
  Population Membrane Permeable-Phenotype (%): 18% and 17%
  Population Mitochondria Different-Phenotype (%): 4% and 11%
  Population Mitotic Cells (%): 3% and 10%
  Population Normal (%): 100%
  Population Pyknosed Nuclei (%): 46% and 34%
  Population Tubulin-Different-Phenotype (%): 40% and 48%
[3]
  Population Apoptotic (%): 83% and 94%
  Population Fragmented Nuclei (%): 17% and 9%
  Population Healthy Nuclei (%): 31% and 40%
  Population Hoechst High Intensity Objects (%): 0% and 1%
  Population Mitochondria Different-Phenotype (%): 27% and 12%
  Population Normal (%): 100% and 98%
  Population Pyknosed Nuclei (%): 51% and 50%
  Population Tubulin-Different-Phenotype (%): 100% and 77%
[4]
  Population Apoptotic (%): 92% and 98%
  Population Fragmented Nuclei (%): 21% and 11%
  Population Healthy Nuclei (%): 18% and 31%
  Population Hoechst High Intensity Objects (%): 0% and 1%
  Population Membrane Permeable-Phenotype (%): 46% and 27%
  Population Mitochondria Different-Phenotype (%): 23% and 31%
  Population Mitotic Cells (%): 7% and 1%
  Population Normal (%): 100% and 98%
  Population Pyknosed Nuclei (%): 59% and 57%
  Population Tubulin-Different-Phenotype (%): 61% and 54%
[5]
  Population Apoptotic (%): 84% and 96%
  Population Fragmented Nuclei (%): 17% and 10%
  Population Healthy Nuclei (%): 14% and 18%
  Population Hoechst High Intensity Objects (%): 0% and 2%
  Population Membrane Permeable-Phenotype (%): 50% and 44%
  Population Mitochondria Different-Phenotype (%): 50% and 48%
  Population Normal (%): 100% and 97%
  Population Pyknosed Nuclei (%): 67% and 70%
  Population Tubulin-Different-Phenotype (%): 100% and 88%
[6]
  Population Apoptotic (%): 99% and 95%
  Population Fragmented Nuclei (%): 7% and 19%
  Population Hoechst High Intensity Objects (%): 3% and 0%
  Population Mitochondria Different-Phenotype (%): 67% and 100%
  Population Mitotic Cells (%): 0% and 4%
  Population Normal (%): 96% and 100%
  Population Pyknosed Nuclei (%): 79% and 78%
  Population Tubulin-Different-Phenotype (%): 89% and 100%

## COc1cc(Nc2cnc(C#N)c(O[C@H](C)CN(C)C)n2)ncc1-c1cnn(C)c1
[1]
  Population Apoptotic (%): 100% and 59%
  Population Healthy Nuclei (%): 63% and 83%
  Population Hoechst High Intensity Objects (%): 0%
  Population Mitochondria Different-Phenotype (%): 8% and 2%
  Population Normal (%): 100%
  Population Pyknosed Nuclei (%): 10% and 11%
  Population Tubulin-Different-Phenotype (%): 75% and 63%
[2]
  Population Apoptotic (%): 88% and 56%
  Population Healthy Nuclei (%): 39% and 74%
  Population Hoechst High Intensity Objects (%): 0%
  Population Mitochondria Different-Phenotype (%): 6% and 8%
  Population Normal (%): 100%
  Population Pyknosed Nuclei (%): 21% and 15%
  Population Tubulin-Different-Phenotype (%): 25% and 32%
[3]
  Population Apoptotic (%): 50% and 76%
  Population Healthy Nuclei (%): 67% and 86%
  Population Hoechst High Intensity Objects (%): 0%
  Population Membrane Permeable-Phenotype (%): 0% and 2%
  Population Mitochondria Different-Phenotype (%): 0%
  Population Mitotic Cells (%): 50% and 24%
  Population Normal (%): 100%
  Population Pyknosed Nuclei (%): 10% and 8%
  Population Tubulin-Different-Phenotype (%): 81% and 72%
[4]
  Population Apoptotic (%): 87% and 64%
  Population Fragmented Nuclei (%): 33% and 11%
  Population Healthy Nuclei (%): 37% and 67%
  Population Hoechst High Intensity Objects (%): 6% and 2%
  Population Mitochondria Different-Phenotype (%): 20% and 9%
  Population Mitotic Cells (%): 12% and 35%
  Population Normal (%): 93% and 97%
  Population Pyknosed Nuclei (%): 29% and 20%
  Population Tubulin-Different-Phenotype (%): 60% and 44%
[5]
  Population Apoptotic (%): 66% and 62%
  Population Healthy Nuclei (%): 55% and 83%
  Population Hoechst High Intensity Objects (%): 0%
  Population Membrane Permeable-Phenotype (%): 2%
  Population Mitochondria Different-Phenotype (%): 0%
  Population Mitotic Cells (%): 33% and 37%
  Population Normal (%): 100% and 99%
  Population Pyknosed Nuclei (%): 28% and 12%
  Population Tubulin-Different-Phenotype (%): 94% and 74%
[6]
  Population Apoptotic (%): 100% and 85%
  Population Fragmented Nuclei (%): 31% and 20%
  Population Healthy Nuclei (%): 20% and 46%
  Population Hoechst High Intensity Objects (%): 3% and 0%
  Population Membrane Permeable-Phenotype (%): 16% and 7%
  Population Mitochondria Different-Phenotype (%): 16% and 10%
  Population Mitotic Cells (%): 0% and 14%
  Population Normal (%): 96% and 99%
  Population Pyknosed Nuclei (%): 48% and 33%
  Population Tubulin-Different-Phenotype (%): 50% and 59%

## CN[C@@H]1C[C@H]2O[C@@](C)([C@@H]1OC)n1c3ccccc3c3c4c(c5c6ccccc6n2c5c31)C(=O)NC4 [STAUROSPORINE]
[2]
  Population Apoptotic (%): 40% and 72% and 59% and 58%
  Population Fragmented Nuclei (%): 50% and 34% and 30%
  Population Hoechst High Intensity Objects (%): 3% and 0%
  Population Membrane Permeable-Phenotype (%): 66% and 53% and 62% and 43%
  Population Mitochondria Different-Phenotype (%): 66% and 53% and 51% and 68%
  Population Mitotic Cells (%): 41% [middle of 4 runs]
  Population Normal (%): 96% and 100%
  Population Pyknosed Nuclei (%): 38% and 46% and 61% and 63%
  Population Tubulin-Different-Phenotype (%): 73% [middle of 4 runs]
[4]
  Population Apoptotic (%): 70% and 85% and 89%
  Population Fragmented Nuclei (%): 45% and 26% and 27% and 40%
  Population Healthy Nuclei (%): 5% and 3% and 4% and 8%
  Population Hoechst High Intensity Objects (%): 0% and 1%
  Population Mitochondria Different-Phenotype (%): 100% and 57% and 75% and 80%
  Population Mitotic Cells (%): 30% and 14% and 10%
  Population Normal (%): 100% and 98%
  Population Pyknosed Nuclei (%): 50% and 70% and 68%
  Population Tubulin-Different-Phenotype (%): 100% and 85% and 40%
[6]
  Population Apoptotic (%): 86% and 87% and 88% and 91%
  Population Healthy Nuclei (%): 6% and 5% and 4%
  Population Hoechst High Intensity Objects (%): 0%
  Population Membrane Permeable-Phenotype (%): 100% and 90% and 85%
  Population Mitochondria Different-Phenotype (%): 100% and 60% and 71%
  Population Mitotic Cells (%): 13% and 12% and 8%
  Population Normal (%): 100%
  Population Pyknosed Nuclei (%): 60% and 50% and 80% and 73%
  Population Tubulin-Different-Phenotype (%): 100% and 85%
